Experimental data taken from ChEMBL document CHEMBL1122845, “Inhibitors of blood platelet aggregation. Effects of some 1,2-benzisothiazol-3-ones on platelet responsiveness to adenosine diphosphate and collagen” (J Med Chem, 1985).
Blank lines part the entries; values can stand above or below the molecule they belong to.

Experiments:
Type in all cases: functional
[1] = tested on: Rattus norvegicus; assay: The compound was tested ex vivo at a dose of 0.15 mmol/kg for collagen induced platelet aggregation in rat
In short: (§1)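 Male rats (~200 g) or guinea pigs (~300 g), overnight fasted, n=5-10, received compound orally in 1% methylcellulose (5 mL/kg); vehicle-only controls. After 2 h, CO2 kill and vena cava blood into citrate (102 mM rat, 129 mM guinea pig). PRP set to 800000/µL (rat) or 500000/µL (guinea pig). Collagen EC50 (response of 50 mm; max 50 µg/mL) interpolated from a log plot. Dose ratio = treated/control mean EC50; t-test. Pooled PRP sometimes used.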

[2] = tested on: Rattus norvegicus; assay: The compound was tested ex vivo at a dose of 0.15 mmol/kg for ADP induced platelet aggregation in rat
In short: (§2)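 Fasted male rats (~200 g) or guinea pigs (~300 g), n=5-10, dosed orally (5 mL/kg) in 1% methylcellulose; methylcellulose alone as control. Killed with CO2 after 2 h. Vena cava blood citrated (102 mM rat, 129 mM guinea pig); PRP adjusted to 800000/µL (rat) or 500000/µL (guinea pig). EC25 for first-phase ADP aggregation (max 8 µM) interpolated from two 2-fold-spaced ADP levels. Dose ratio = treated/control mean EC25; Student's t-test. Some groups tested as pooled PRP.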

[3] = tested on: Cavia porcellus; assay: Ex vivo inhibition of ADP induced guinea pig platelet aggregation following 0.08 mmol/kg administration.; in short: as §2
[4] = tested on: Cavia porcellus; assay: Ex vivo inhibition of collagen induced guinea pig platelet aggregation following 0.08 mmol/kg administration.; in short: as §1
[5] = tested on: Cavia porcellus; assay: The compound was tested ex vivo at a dose of 0.04 mmol/kg for ADP induced platelet aggregation in guinea pig; in short: as §2
[6] = tested on: Cavia porcellus; assay: The compound was tested ex vivo at a dose of 0.04 mmol/kg for collagen induced platelet aggregation in guinea pig; in short: as §1
[7] = species on record: Homo sapiens; assay: In vitro inhibitory activity against human platelet aggregation in the presence of Adenosine diphosphate
In short: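 Human citrated PRP, platelet count adjusted to 350000/µL with autologous platelet-poor plasma. 90 µL PRP preincubated 3 min at 37 °C with compound or saline (DMF vehicle where needed), stirred at 1100 rpm. ADP chosen per preparation to give a clear first-phase response (typically 1 µM). Photometric read-out: maximum rise in light transmission within 1 min. IC50 determined.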

[8] = tested on: Rattus norvegicus; assay: The compound was tested ex vivo at a dose of 0.3 mmol/kg for collagen induced platelet aggregation in rat; in short: as §1
[9] = species on record: Homo sapiens; assay: In vitro inhibitory activity against human platelet aggregation in the presence of collagen
In short: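 Aggregation measured photometrically in human citrated PRP (350000 platelets/µL, stirred at 1100 rpm). Compound or saline preincubated 3 min at 37 °C. Collagen at a just-maximal level chosen for each sample (typically 0.7-1.4 µg/mL). Maximum increase in light transmission measured. IC50 = concentration giving 50% inhibition.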

[10] = tested on: Cavia porcellus; assay: The compound was tested ex vivo at a dose of 0.15 mmol/kg for ADP induced platelet aggregation in guinea pig; in short: as §2
[11] = tested on: Cavia porcellus; assay: The compound was tested ex vivo at a dose of 0.15 mmol/kg for collagen induced platelet aggregation in guinea pig; in short: as §1

SMILES: CCN(CC)CCn1sc2ccccc2c1=O
Activity [1]: 2.6 | Activity [2]: 1.3

SMILES: O=c1c2ccccc2sn1CCCCN1CCCC1
Activity [3]: 1.4 | Activity [4]: 1.9

SMILES: O=c1c2cc(Cl)c(Cl)cc2sn1CCN1CCCC1
Activity [1]: 1.8 | Activity [2]: 1.4

SMILES: Cc1cc(C)c2c(=O)n(CCN3CCCCC3)sc2c1
Activity [3]: >24 | Activity [5]: 2.1 | Activity [6]: >21 | Activity [4]: >21

SMILES: CN(CCn1sc2ccccc2c1=O)c1ccccc1
Activity [1]: 1.1 | Activity [2]: 1

IC50 [7]: 20 µM | IC50 [9]: 12 µM
SMILES: O=c1c2ccccc2sn1CCc1ccccn1
Activity [8]: 0.7

SMILES: O=c1c2cc(Cl)c(Cl)cc2sn1CCc1ccccn1
Activity [1]: 1 | Activity [2]: 1

SMILES: COc1cc(OC)c2c(=O)n(CCN3CCCCC3)sc2c1
Activity [3]: >27 | Activity [4]: >10

IC50 [7]: > 200 µM | IC50 [9]: 34 µM
SMILES: O=c1[nH]sc2ccccc12
Activity [8]: 1

SMILES: COc1cc2sn(CCN3CCCC3)c(=O)c2cc1OC
Activity [1]: 1.8 | Activity [2]: 1.1

SMILES: COc1cc(OC)c2c(=O)n(CCN3CCCC3)sc2c1
Activity [3]: 4.6 | Activity [4]: >31

SMILES: O=c1c2cc(Cl)c(Cl)cc2sn1CCN1CCCCC1
Activity [1]: 1.5 | Activity [2]: 1.2

collagen EC50 dose ratio (treated/control) [11]: 0.8
SMILES: Cc1cc2sn(CCc3ccccn3)c(=O)c2cc1C
Activity [10]: 0.9

SMILES: CCCCCn1sc2ccccc2c1=O
Activity [8]: 1.2

collagen EC50 dose ratio (treated/control) [11]: 1.5
SMILES: COc1cc2sn(CCc3ccccn3)c(=O)c2cc1OC
Activity [10]: 1.1 | Activity [1]: 2.8 | Activity [2]: 1.8

SMILES: O=c1c2ccccc2sn1CCCCN1CCCCC1
Activity [3]: 1.1 | Activity [4]: 3.4

collagen EC50 dose ratio (treated/control) [11]: 2.7
SMILES: COc1cc2sn(CCCCc3ccccn3)c(=O)c2cc1OC
Activity [10]: 2.4

SMILES: O=c1c2ccccc2sn1CCCN1CCCC1
Activity [3]: 2 | Activity [4]: 6.2

Dose ratio (treated/control collagen EC50) [6]: >17
SMILES: CCN(CC)CCn1sc2cc(C)cc(C)c2c1=O
Activity [5]: 2.2

collagen EC50 dose ratio (treated/control) [11]: >27
SMILES: COc1cc2sn(CCCc3ccccn3)c(=O)c2cc1OC
Activity [10]: 2.4

SMILES: O=c1c2ccccc2sn1CCO
Activity [8]: 1.3

SMILES: O=c1c2ccccc2sn1CCCN1CC2CCC(CC2)C1
Activity [3]: 1.2 | Activity [4]: 1.8

SMILES: O=c1c2ccccc2sn1-c1ccccn1
Activity [8]: 0.9

SMILES: O=c1c2ccccc2sn1-c1ccccc1
Activity [1]: 1.1 | Activity [2]: 0.9

SMILES: O=c1c2ccccc2sn1CCCCN1CC2CCC(CC2)C1
Activity [3]: 1.6 | Activity [4]: 4.1

SMILES: COc1cc2sn(CCCN3CC4CCC(CC4)C3)c(=O)c2cc1OC
Activity [3]: 0.9 | Activity [4]: 1.6

SMILES: O=c1c2ccccc2sn1CCCCCN1CCCCC1
Activity [3]: 1.3 | Activity [4]: 1.1

Dose ratio (treated/control collagen EC50) [6]: 1.1
SMILES: Cc1cc(C)c2c(=O)n(CCCCN3CC4CCC(CC4)C3)sc2c1
Activity [5]: 0.8

SMILES: O=c1c2ccccc2sn1CCCCN1CCOCC1
Activity [3]: 1.1 | Activity [4]: 2.4

SMILES: O=c1c2ccccc2sn1CCCN1CCOCC1
Activity [3]: 1.3 | Activity [4]: 2.5

SMILES: COc1cc2sn(CCCCN3CCCCC3)c(=O)c2cc1OC
Activity [3]: 1.1 | Activity [4]: 1.6

SMILES: O=c1c2ccccc2sn1CCN1CCOCC1
Activity [1]: 1 | Activity [2]: 1

Dose ratio (treated/control collagen EC50) [6]: 1.6
SMILES: Cc1cc(C)c2c(=O)n(CCc3ccccn3)sc2c1
Activity [5]: 1

SMILES: Cc1cc2sn(CCN3CCCC3)c(=O)c2cc1C
Activity [10]: 1.9 | Activity [1]: 2.7 | Activity [11]: > 10 | Activity [2]: 1.4

collagen EC50 dose ratio (treated/control) [11]: 7.3
SMILES: COc1cc2sn(CCN3CCCCC3)c(=O)c2cc1OC
Activity [10]: 1.9 | Activity [1]: 2.2 | Activity [2]: 1.1

SMILES: O=c1c2cc(Cl)c(Cl)cc2sn1CCN1CC2CCC(CC2)C1
Activity [8]: 1
